How the values were obtained:
[1] = Cytotoxicity against mouse R7T1 cells assessed as reduction in cell viability measured after 48 hrs by Hoechst 33342 staining based analysis
Method in brief: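 Mouse R7T1 β-cells cultured in high-glucose DMEM with 10% FBS, doxycycline and pyruvate, plated at 25,000 cells/well. Treated in quadruplicate 6 h later (0.169–10,000 nM) for 48 h. Cells fixed in paraformaldehyde and stained with 4 μM Hoechst 33342; nuclei counted by high-content imaging.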

[2] = target: T1, Dual specificity tyrosine-phosphorylation-regulated kinase 1A (Homo sapiens, UniProt Q13627); experiment: Inhibition of DYRK1A in human pancreatic islets assessed as induction of pancreatic beta-cells replication measured after 48 hrs by Hoechst 33342 staining based analysis
Method in brief: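 Human islets (85-95% purity) rested 12 h in low-glucose DMEM with 10% FBS and 20 nM exendin-4. Dispersed to single cells and plated on 804G-conditioned-matrix 384-well plates for 48 h. Treated 48 h, then fixed with 4% PFA. Stained with anti-insulin, anti-Ki-67 and 4 μM Hoechst 33342; Ki67+Insulin+/Insulin+ scored by high-content imaging against per-plate cutoffs.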

[3] = Half life in human liver microsomes at 1 uM preincubated for 10 mins followed by NADPH addition and measured up to 40 mins by LC-MS/MS analysis; format: ADME, Microsome
Method in brief: (§1)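 Human or mouse liver microsomes, each run separately, in 100 mM KxPO4 pH 7.4 with 10 mM MgCl2 and 1 μM test compound. Pre-incubated 10 min at 37 °C, then started with 1 mM NADPH. Quenched in acetonitrile stop solution at 0, 10, 20 and 40 min, centrifuged, diluted and analysed by LC-MS/MS.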

[4] = Selectivity index, ratio of CC50 for mouse R7T1 cells assessed as reduction in cell viability measured after 48 hrs by Hoechst 33342 staining based analysis to MEC for inhibition of DYRK1A in human pancreatic islets assessed as induction of pancreatic beta-cells replication measured after 48 hrs by Hoechst 33342 staining based analysis
[5] = Apparent permeability in human Caco2 cells measured after 2 hrs by LC-MS/MS analysis; format: ADME, cell-based, Caco-2; conditions: for Papp at 2 h: Caco-2
Method in brief: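 Caco-2 monolayers grown on polycarbonate filter inserts (5 × 10⁵ cells/well seeded) and differentiated 21 ± 4 days. Transport run in HBSS with 25 mM HEPES, pH 7.4, 37 °C; compound added donor side. Receiver sampled over 2 h, donor at 0 and 2 h; LC-MS/MS with internal standard. Papp = (dC_rec/dt)/(A × C0,donor) × 10^6.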

[6] = (§2) Cytotoxicity against human HEK293T cells transfected with DYRK1A co-tranfected with Renilla plasmid, pGL3-NFAT and NFATc1 assessed as reduction in luciferase activity by measuring cell number; format: cell-based, HEK-293T
Method in brief: (§3)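 HEK293T cells transfected with PEI using DYRK1A, Renilla plasmid, IL-2-based pGL3-NFAT firefly reporter and NFATc1. Next day the same transfected population was split into 96-well plates; 6 h later cells were treated for 48 h (11-point dose curve, n = 4), then lysed. EC50 from firefly/Renilla ratio, 4-parameter agonist fit. CC50 from loss of constitutive Renilla signal, 4-parameter inhibitor fit.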

Homo sapiens = species: Homo sapiens; experiment: Selectivity index, ratio of CC50 for human HEK293T cells transfected with DYRK1A co-tranfected with Renilla plasmid, pGL3-NFAT and NFATc1 assessed as reduction in luciferase activity by measuring cell number to EC50 for human DYRK1A transfected in HEK293T cells co-transfected with Renilla plasmid, pGL3-NFAT and NFATc1 assessed as derepression of NFAT-dependent luciferase activity measured after 48 hrs by luciferase assay; format: cell-based; method in brief: as §3
[7] = Half life in mouse liver microsomes at 1 uM preincubated for 10 mins followed by NADPH addition and measured up to 40 mins by LC-MS/MS analysis; format: ADME, Microsome; method in brief: as §1
[8] = target: T1, Dual specificity tyrosine-phosphorylation-regulated kinase 1A; experiment: Inhibition of human DYRK1A transfected in HEK293T cells co-transfected with Renilla plasmid, pGL3-NFAT and NFATc1 assessed as derepression of NFAT-dependent luciferase activity measured after 48 hrs by luciferase assay; format: cell-based, HEK-293T; method in brief: as §3
HEK-293T = experiment: as §2; format: cell-based; conditions: hek-293t; method in brief: as §3
AURKB (Aurora kinase B) = AURKB (Aurora kinase B) (Homo sapiens, UniProt Q96GD4); experiment: Inhibition of AURKB in human HEK293T cells assessed as reduction in cell viability at 40 nM measured after 48 hrs relative to control; format: cell-based, HEK-293T
Chain of AURKB (Aurora kinase B) (Q96GD4 whole entry): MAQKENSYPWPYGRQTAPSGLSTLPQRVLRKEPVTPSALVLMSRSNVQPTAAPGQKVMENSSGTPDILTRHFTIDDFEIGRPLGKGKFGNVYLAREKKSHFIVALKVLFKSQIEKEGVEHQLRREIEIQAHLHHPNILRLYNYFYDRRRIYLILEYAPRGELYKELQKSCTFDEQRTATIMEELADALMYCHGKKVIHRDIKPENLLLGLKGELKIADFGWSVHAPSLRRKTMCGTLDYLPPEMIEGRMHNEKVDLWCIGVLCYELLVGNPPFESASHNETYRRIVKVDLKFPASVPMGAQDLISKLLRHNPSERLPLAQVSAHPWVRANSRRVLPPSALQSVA
Method in brief: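 Cells were exposed to the Aurora inhibitor at 40 nM, alone or combined with a second DYRK1A inhibitor at 30, 90 or 270 nM, for 48 h. They were then fixed, stained and counted. Cell number is given as a percentage of untreated wells, with n = 4-16 and error bars as standard deviation.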

[9] = target: Maternal embryonic leucine zipper kinase (Homo sapiens, UniProt Q14680); experiment: Binding affinity to wild-type human full length MELK (M1 to V651 residues) expressed in bacterial expression system by Kinomescan method
Chain of Maternal embryonic leucine zipper kinase (Q14680 whole entry, the tested form may be a part): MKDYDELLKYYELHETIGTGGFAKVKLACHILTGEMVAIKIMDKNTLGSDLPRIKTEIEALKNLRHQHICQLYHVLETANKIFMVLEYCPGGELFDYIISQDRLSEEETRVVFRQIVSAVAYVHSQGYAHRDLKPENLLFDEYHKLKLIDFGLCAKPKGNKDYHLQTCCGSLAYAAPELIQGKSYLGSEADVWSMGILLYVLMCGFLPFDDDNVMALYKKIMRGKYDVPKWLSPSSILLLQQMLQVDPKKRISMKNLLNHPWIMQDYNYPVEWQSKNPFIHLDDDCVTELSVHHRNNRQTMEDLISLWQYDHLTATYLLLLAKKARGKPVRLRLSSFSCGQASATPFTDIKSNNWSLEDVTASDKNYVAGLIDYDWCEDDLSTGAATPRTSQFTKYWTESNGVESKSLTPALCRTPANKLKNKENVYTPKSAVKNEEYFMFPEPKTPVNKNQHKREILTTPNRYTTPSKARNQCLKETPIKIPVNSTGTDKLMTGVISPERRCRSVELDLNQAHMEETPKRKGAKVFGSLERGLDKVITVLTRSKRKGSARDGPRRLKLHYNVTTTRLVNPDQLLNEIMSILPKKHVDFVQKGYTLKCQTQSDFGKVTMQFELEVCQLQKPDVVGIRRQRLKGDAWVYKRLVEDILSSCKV

[10] = target: T1, Dual specificity tyrosine-phosphorylation-regulated kinase 1A; experiment: Binding affinity to wild-type human partial length DYRK1A (H129 to S509 residues) expressed in mammalian expression system by Kinomescan method
Method in brief: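 Kd measured in a KdELECT binding assay using an 11-point, 3-fold dilution series with three DMSO control points.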

Compound	CC50 [1]	MEC [2]	t1/2 [3]	Selectivity Index [4]	Papp at 2 h [5]	CC50 [6]	Ratio CC50/EC50 (Homo sapiens)	t1/2 [7]	EC50 [8]	CC50 (HEK-293T)	inhibition at 48 h, 0.04 µM (AURKB (Aurora kinase B))	Kd [9]	Kd [10]	Papp ([5]; caco-2, 2 h)
CCOC(=O)c1cnc2ccc(-c3cc(Cl)c(O)c(Cl)c3)nc2c1N[C@H]1CC[C@H](CC(N)=O)CC1	1390 nM	63 nM	0.467 h	22	0.01 ×10⁻⁶ cm/s	1890 nM	44	> 2.65 h	43 nM					
CCOC(=O)c1cnc2ccc(-c3cc(C)c(O)c(C)c3)nc2c1N[C@H]1CC[C@H](CN(C)C)CC1	> 10000 nM	250 nM		>40			> 842		12 nM	> 10000 nM				
O=C(O)c1ccc(Nc2ncc3c(n2)-c2ccc(Cl)cc2C(c2c(F)cccc2F)=NC3)cc1 [MLN-8054]											22%			
CC(=O)NC[C@H]1CC[C@H](Nc2c(CO)cnc3ccc(-c4cc(Cl)c(O)c(Cl)c4)nc23)CC1	1710 nM	500 nM		3.4			71		16 nM	1140 nM				
CCOC(=O)c1cnc2ccc(-c3ccnc(N)c3)nc2c1N[C@H]1CC[C@H](CN2CCOCC2)CC1	856 nM	3.3 nM	0.617 h	259	2.7 ×10⁻⁶ cm/s	2960 nM	79	0.25 h	37 nM					
CCOC(=O)c1cnc2ccc(-c3cc(Cl)c(O)c(Cl)c3)nc2c1N[C@H]1CC[C@H](CN)CC1							20		8 nM	165 nM		9 nM	0.22 nM	
CCN(CCO)CCCOc1ccc2c(Nc3cc(CC(=O)Nc4cccc(F)c4)[nH]n3)ncnc2c1 [DEFOSBARASERTIB]											41%			
CCCCNC(=O)c1cnc2ccc(-c3cc(Cl)c(O)c(Cl)c3)nc2c1N[C@H]1CC[C@H](C(=O)N2CCOCC2)CC1	2440 nM	63 nM	1.58 h	39		2120 nM	38	> 2.65 h	56 nM					9.1 ×10⁻⁶ cm/s
CCOC(=O)c1cnc2ccc(-c3cc(Cl)c(O)c(Cl)c3)nc2c1N[C@H]1CC[C@H](C(=O)N(C)C)CC1	2810 nM	31 nM	> 2.65 h	91	0.12 ×10⁻⁶ cm/s		119	> 2.65 h	50 nM	5900 nM		13 nM	0.6 nM	
CCOC(=O)c1cnc2ccc(-c3cc(Cl)c(O)c(Cl)c3)nc2c1N[C@H]1CC[C@H](CN(C)C)CC1							26		7 nM	186 nM		11 nM	0.16 nM	
CCCCNC(=O)c1cnc2ccc(-c3cc(Cl)c(O)c(Cl)c3)nc2c1N[C@H]1CC[C@H](C(N)=O)CC1	1790 nM	125 nM		14			39		175 nM	6850 nM				
CCNC(=O)c1cnc2ccc(-c3ccnc(N)c3)nc2c1N[C@H]1CC[C@H](CN(C)C)CC1	330 nM	> 500 nM					> 216		46 nM	> 10000 nM				
CN(C)C[C@H]1CC[C@H](Nc2c(C#N)cnc3ccc(-c4cc(Cl)c(O)c(Cl)c4)nc23)CC1	160 nM	10 nM		16			> 220		45 nM	> 10000 nM				
CCOC(=O)c1cnc2ccc(-c3cc(Cl)c(O)c(Cl)c3)nc2c1N[C@H]1CC[C@H](CNC(C)=O)CC1	1020 nM	68 nM		15			217		15 nM	3340 nM				
CCOC(=O)c1cnc2ccc(-c3cc(Cl)c(O)c(Cl)c3)nc2c1NC1CCN(C)CC1	387 nM	3.3 nM	> 2.65 h	117	4.6 ×10⁻⁶ cm/s		170	2.15 h	6 nM	1020 nM				
CCCCNC(=O)c1cnc2ccc(-c3cc(Cl)c(O)c(Cl)c3)nc2c1N[C@H]1CC[C@H](CN(C)C)CC1							17		3 nM	51 nM		12 nM	0.075 nM	
